Test [1] has as its target T1, human P2Y2 receptor (Homo sapiens, UniProt P41231). The conditions noted are these: cited from earlier work; for EC50: read-out: Reference comp. (X = OCH2) EC50, native riboside, NE = no effect at 10 μM.
Test [2] concerns the target T2, human P2Y4 receptor (Homo sapiens, UniProt P51582). As to conditions: cited from earlier work; for EC50: read-out: Reference comp. (X = OCH2) EC50, native riboside, NE = no effect at 10 μM.
For test [3], the target named is T3, human P2Y6 receptor (Homo sapiens, UniProt Q15077). As to conditions: read-out: Reference comp. (X = OCH2) EC50, native riboside, NE = no effect at 10 μM; cited from earlier work.
The target of test [4] is T1, human P2Y2 receptor. Format: cell-based. As to conditions: for agonist character (full or partial agonist): relative to UTP. In outline: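 PLC activation via Gq in 1321N1 human astrocytoma cells stably expressing recombinant human P2Y2 receptor. The parent cells lack a native nucleotide response. Concentration–effect curves were generated for each test compound, and the maximal response was expressed as a percentage of the UTP effect (UTP = 100%) to classify full or partial agonism.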

Test [5] has as its target T2, human P2Y4 receptor. Format: cell-based. The conditions noted are these: stimulation of PLC, NE = no effect at 10 μM. In outline: (§1)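 Recombinant human P2Y4 or P2Y6 receptor, Gq-coupled, was stably expressed in 1321N1 human astrocytoma cells, which lack a native nucleotide response. Phospholipase C activation was measured over concentration–effect curves for each test compound. EC50 is the concentration giving 50% of the maximal effect, reported as mean ± standard error.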

Test [6] addresses T3, human P2Y6 receptor. Format: cell-based. In outline: as §1

Read-outs that look alike come from different tables or passages of the source.

T2 sequence (P51582 whole entry): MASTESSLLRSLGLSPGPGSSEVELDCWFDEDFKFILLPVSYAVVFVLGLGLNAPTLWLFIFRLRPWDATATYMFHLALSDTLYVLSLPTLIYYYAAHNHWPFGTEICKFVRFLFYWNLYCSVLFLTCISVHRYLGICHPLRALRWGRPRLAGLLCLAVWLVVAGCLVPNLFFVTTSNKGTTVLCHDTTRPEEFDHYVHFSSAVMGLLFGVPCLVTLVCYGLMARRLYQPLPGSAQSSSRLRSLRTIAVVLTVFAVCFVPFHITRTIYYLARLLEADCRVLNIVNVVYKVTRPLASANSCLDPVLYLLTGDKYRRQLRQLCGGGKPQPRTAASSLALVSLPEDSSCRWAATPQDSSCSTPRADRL
T3 sequence (Q15077 whole entry): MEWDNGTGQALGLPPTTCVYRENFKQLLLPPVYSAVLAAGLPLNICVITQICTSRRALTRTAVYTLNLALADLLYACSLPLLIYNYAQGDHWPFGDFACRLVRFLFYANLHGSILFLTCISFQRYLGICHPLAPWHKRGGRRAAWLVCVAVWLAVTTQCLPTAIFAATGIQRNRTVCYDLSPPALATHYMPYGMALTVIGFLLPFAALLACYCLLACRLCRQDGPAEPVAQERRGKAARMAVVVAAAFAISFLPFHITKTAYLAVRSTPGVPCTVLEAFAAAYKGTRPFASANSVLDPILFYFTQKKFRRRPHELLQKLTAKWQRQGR
T1 sequence (P41231 whole entry): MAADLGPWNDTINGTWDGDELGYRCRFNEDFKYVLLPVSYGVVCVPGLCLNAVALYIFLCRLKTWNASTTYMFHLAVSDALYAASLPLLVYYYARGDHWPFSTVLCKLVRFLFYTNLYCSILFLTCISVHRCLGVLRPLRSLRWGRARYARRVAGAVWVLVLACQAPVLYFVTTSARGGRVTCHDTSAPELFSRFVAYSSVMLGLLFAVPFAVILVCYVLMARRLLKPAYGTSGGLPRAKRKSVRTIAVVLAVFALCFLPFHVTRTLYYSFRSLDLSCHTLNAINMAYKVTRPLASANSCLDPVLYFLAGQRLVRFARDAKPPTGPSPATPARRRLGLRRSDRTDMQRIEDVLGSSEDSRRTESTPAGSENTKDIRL

On to `O=c1ccn([C@@H]2O[C@H](COP(=O)(O)OP(=O)(O)OP(=O)(O)O)[C@@H](O)[C@H]2O)c(=O)[nH]1` [UTP], for which the EC50 (as a rule, the concentration at which the effect is half-maximal) on human P2Y2 receptor [1] was 0.049 ± 0.012 µM; at human P2Y4 receptor [2], 0.073 ± 0.02 µM; on human P2Y6 receptor [3], over 10 µM.
As to `O=c1ccn([C@@H]2O[C@H](/C=C/P(=O)(O)OP(=O)(O)OP(=O)(O)O)[C@@H](O)[C@H]2O)c(=O)[nH]1` [Compound 3, uridine 5′-(diphospho)-vinylphosphonate], the “reduction of potency relative to ATP or UTP” value on human P2Y2 receptor [4] (range over compounds 1, 2 and 3) is given as 16–176 fold. Moreover, the “agonist character (full or partial agonist)” value (from here on “agonist character”) at human P2Y2 receptor [4] was “Full agonist activity”.
Turning to `O=c1ccn([C@@H]2O[C@H](COP(=O)(O)O)[C@@H](O)[C@H]2O)c(=O)[nH]1` [UMP], on human P2Y2 receptor [1] (native riboside, NE = no effect at 10 μM), the “Reference comp. (X = OCH2) EC50” value is reported as “no effect”. For the same molecule, the EC50 at human P2Y2 receptor [1], at human P2Y4 receptor [2] and at human P2Y6 receptor [3] was over 10 µM each time.
On to `O=c1ccn([C@@H]2O[C@H](COP(=O)(O)OP(=O)(O)OC[C@H]3O[C@@H](n4ccc(=O)[nH]c4=O)[C@H](O)[C@@H]3O)[C@@H](O)[C@H]2O)c(=O)[nH]1` [Up2U], for which the EC50 on human P2Y2 receptor [1] is over 10 µM; on human P2Y4 receptor [2], over 10 µM; on human P2Y6 receptor [3], 1.26 ± 0.17 µM.
Take `O=c1ccn([C@@H]2O[C@H](CCP(=O)(O)O)[C@@H](O)[C@H]2O)c(=O)[nH]1` [Compound 7, uridine 5 ′-methylene-phosphonate]: on human P2Y2 receptor [4], the “agonist character” value is reported as “partial ag”. Besides, the EC50 result at human P2Y4 receptor [5] (listed as 5′-methylphosphonate equivalent of UMP) is “inactive”.
Take `O=c1ccn([C@@H]2O[C@H](COP(=O)(O)OP(=O)(O)O)[C@@H](O)[C@H]2O)c(=O)[nH]1` [UDP]: the results for the EC50 at human P2Y2 receptor [1], on human P2Y4 receptor [2] and at human P2Y6 receptor [3] were over 10 µM, over 10 µM and 0.046 ± 0.02 µM, respectively.
`Nc1ncnc2c1ncn2[C@@H]1O[C@H](COP(=O)(O)OP(=O)(O)OP(=O)(O)O)[C@@H](O)[C@H]1O` [ATP]: the EC50 on human P2Y2 receptor [1] was 0.085 ± 0.012 µM. The “Reference comp. (X = OCH2) activity” value on human P2Y4 receptor [2] (native riboside) was “Antagonist[12]”.
With `O=c1ccn([C@@H]2O[C@H](CP(=O)(O)OP(=O)(O)O)[C@@H](O)[C@H]2O)c(=O)[nH]1` [Compound 4, uridine 5′-phospho-phosphonate], on human P2Y2 receptor [4] (effect of UTP = 100%), the “maximal effect relative to that of UTP” value is recorded as at most 50%. Moreover, on human P2Y2 receptor [4], the “agonist character” value is reported as “partial ag”. The same molecule registered an EC50 on human P2Y4 receptor [5] of over 10 µM. In addition, on human P2Y6 receptor [6], the “agonist character” value is reported as “full agonist” and the “potency less than UDP” value is on record as “approximately 40 fold”.
For `O=c1ccn([C@@H]2O[C@H](COP(=O)(O)OP(=O)(O)C[C@H]3O[C@@H](n4ccc(=O)[nH]c4=O)[C@H](O)[C@@H]3O)[C@@H](O)[C@H]2O)c(=O)[nH]1` [Compound 5, di-(uridine- phosphonate)], the EC50 is over 10 µM on human P2Y4 receptor [5] and over 10 µM at human P2Y6 receptor [6] (stimulation of PLC, mean ± standard error, NE = no effect at 10 μM).

The record behind these values is PMC2721324 (Bioorganic & medicinal chemistry letters, 2009).
